# According to ChEMBL document CHEMBL4265908, “Structure-activity and structure-property relationships of novel Nrf2 activators with a 1,2,4-oxadiazole core and their therapeutic effects on acetaminophen (APAP)-induced acute liver injury” (Eur J Med Chem, 2018):
# Active and inactive are the calls of the source. No cut-off for these calls is given here.
# Assays:
# Mus musculus [1] = test: Hepatoprotective activity against APAP-induced liver injury in C57BL/6 mouse assessed as increase in GSH levels administered ip for 7 consecutive days followed by APAP challenge 1 hr post last compound dose and measured after 24 hrs; type: functional, organism-based
# Outline: (§1)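 Female C57BL/6 mice (20–25 g, n = 10/group) received 10, 50 or 100 mg/kg/day ip in saline for 7 days. One hour after the last dose they received APAP 300 mg/kg in saline. Killed 24 h later. Serum ALT/AST by kit. Liver homogenates (pH 7.0 phosphate) used for GSH (A420, μmol/g protein), GST (A412, U/mg protein) and SOD. Liver also analyzed by western blot (β-actin normalized), qRT-PCR (GAPDH normalized) and H&E.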
# [2] = target: T1, Nuclear factor erythroid 2-related factor 2 (Homo sapiens) (UniProt Q16236); test: Activation of Nrf2 in human HepG2-ARE-C8 cells assessed as induction of ARE-mediated luciferase activity at 40 uM after 24 hrs by luciferase reporter gene assay relative to control; type: cell-based
# T1 sequence (whole entry): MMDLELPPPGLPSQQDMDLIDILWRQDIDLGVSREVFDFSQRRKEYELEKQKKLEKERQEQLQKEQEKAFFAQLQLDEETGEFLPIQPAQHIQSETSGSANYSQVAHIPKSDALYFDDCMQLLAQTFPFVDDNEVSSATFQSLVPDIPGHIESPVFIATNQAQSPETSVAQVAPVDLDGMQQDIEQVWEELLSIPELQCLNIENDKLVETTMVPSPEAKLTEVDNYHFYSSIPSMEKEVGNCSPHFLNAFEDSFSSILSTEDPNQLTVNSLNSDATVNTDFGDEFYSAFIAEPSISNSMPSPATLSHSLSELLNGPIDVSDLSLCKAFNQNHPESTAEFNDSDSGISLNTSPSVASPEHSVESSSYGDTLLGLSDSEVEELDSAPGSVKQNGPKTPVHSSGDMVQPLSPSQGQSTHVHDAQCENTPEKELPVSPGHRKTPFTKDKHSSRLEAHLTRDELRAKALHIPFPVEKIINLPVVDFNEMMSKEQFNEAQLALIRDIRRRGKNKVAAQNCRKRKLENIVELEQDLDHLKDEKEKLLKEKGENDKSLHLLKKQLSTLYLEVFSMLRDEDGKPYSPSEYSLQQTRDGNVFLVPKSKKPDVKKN
# Outline: (§2)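 HepG2-ARE-C8 cells stably carrying ARE-luciferase, grown in DMEM with 10% FBS at 37 °C and 5% CO2. Seeded at 5 × 10^4 cells/well, left overnight, then given compound diluted from a 10 mM DMSO stock for 24 h. Cells lysed and luciferase read as RLU. Inductivity = (RLUtest − RLUblank)/(RLUcontrol − RLUblank), with DMSO as control. Mean ± SEM of three experiments.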
# L02 [3] = test: Hepatoprotective activity against APAP-induced cell injury in human LO2 cells cotreated with Nrf2 siRNA assessed as cell viability at 20 uM pretreated for 24 hrs followed by APAP treatment measured after 24 hrs by MTT assay; type: functional; details: read-out: Activity
# Outline: (§3)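 LO2 cells plated for 12 h and pretreated for 24 h with 5, 10 or 20 μM compound. One arm was first transfected with 50 nM Nrf2 siRNA before receiving 20 μM compound. Medium then replaced with medium containing 8 mM APAP for 24 h. Viability by MTT at A570. Mean ± SD of three experiments.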
# L02 [4] = test: Hepatoprotective activity against APAP-induced cell injury in human LO2 cells assessed as increase in cell viability pretreated for 24 hrs followed by APAP treatment measured after 24 hrs by MTT assay; type: functional, cell-based; outline: as §3
# Mus musculus [5] = test: In vivo activation of Nrf2 in APAP-induced liver injury in C57BL/6 mouse assessed as increase in Nrf2 protein expression level at 10 to 100 mg/kg, ip administered for 7 consecutive days followed by APAP challenge 1 hr post last compound dose and measured after 24 hrs by Western blot analysis; type: functional, organism-based; outline: as §1
# [6] = target: T1, Nuclear factor erythroid 2-related factor 2 (Homo sapiens); test: Activation of Nrf2 in human HepG2-ARE-C8 cells assessed as induction of ARE-mediated luciferase activity at 20 uM after 24 hrs by luciferase reporter gene assay relative to control; type: cell-based; outline: as §2
# L02 [7] = test: Hepatoprotective activity against APAP-induced cell injury in human LO2 cells assessed as increase in cell viability at 20 uM pretreated for 24 hrs followed by APAP treatment measured after 24 hrs by MTT assay; type: functional; outline: as §3
# L02 [8] = test: Cytotoxicity against human LO2 cells up to 160 uM after 24 hrs by MTT assay; type: cell-based; details: l02, 24 h
# Outline: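 LO2 cells plated for 12 h, then treated for 24 h with 0, 0.2, 2, 20, 40, 80 or 160 μM compound diluted in medium from a DMSO stock. MTT (5 mg/mL stock) added for 4 h, formazan dissolved in DMSO, A570 read. Viability computed from OD relative to DMSO control and blank. Mean ± SD of three experiments.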
# [9] = target: T1, Nuclear factor erythroid 2-related factor 2 (Homo sapiens); test: Activation of Nrf2 in human HepG2-ARE-C8 cells assessed as induction of ARE-mediated luciferase activity at 0.01 uM after 24 hrs by luciferase reporter gene assay relative to control; type: cell-based; outline: as §2
# Mus musculus [10] = test: Hepatoprotective activity against APAP-induced liver injury in C57BL/6 mouse assessed as decrease in APAP-induced cell necrosis administered ip for 7 consecutive days followed by APAP challenge 1 hr post last compound dose and measured after 24 hrs by hematoxylin/eosin staining based assay; type: functional, organism-based; outline: as §1
# [11] = target: T1, Nuclear factor erythroid 2-related factor 2 (Homo sapiens); test: Activation of Nrf2 in human LO2 cells assessed as increase in HO-1 mRNA expression level by qRT-PCR analysis; type: cell-based
# Outline: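 LO2 cells in DMEM with 10% FBS were exposed to 0, 2.5, 5, 10, 20 or 40 μM compound for 12 h. Transcripts measured by qRT-PCR: 40 cycles of 95 °C for 5 s and 60 °C for 30 s. Normalized to GAPDH and expressed as fold over the untreated control. Mean ± SD, n = 3.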
# Mus musculus [12] = test: In vivo activation of Nrf2 in APAP-induced liver injury in C57BL/6 mouse assessed as increase in NQO1 protein expression level at 10 to 100 mg/kg, ip administered for 7 consecutive days followed by APAP challenge 1 hr post last compound dose and measured after 24 hrs by Western blot analysis; type: functional, organism-based; outline: as §1
# Mus musculus [13] = test: In vivo activation of Nrf2 in APAP-induced liver injury in C57BL/6 mouse assessed as increase in NQO1 mRNA expression level administered ip for 7 consecutive days followed by APAP challenge 1 hr post last compound dose and measured after 24 hrs by qRT-PCR analysis; type: functional, organism-based; outline: as §1
# Mus musculus [14] = test: Hepatoprotective activity against APAP-induced liver injury in C57BL/6 mouse assessed as increase in SOD levels administered ip for 7 consecutive days followed by APAP challenge 1 hr post last compound dose and measured after 24 hrs by NBT assay; type: functional, organism-based; outline: as §1
# [15] = Lipophilicity, log D of the compound at pH 7.4 by potentiometric titration method; type: physicochemical; details: buffer
# Outline: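 Intrinsic aqueous solubility and logD at pH 7.4 determined by Avdeef-Bucher potentiometric titration on a pION Gemini Profiler.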
# Mus musculus [16] = test: In vivo activation of Nrf2 in APAP-induced liver injury in C57BL/6 mouse assessed as increase in GCLM mRNA expression level administered ip for 7 consecutive days followed by APAP challenge 1 hr post last compound dose and measured after 24 hrs by qRT-PCR analysis; type: functional, organism-based; outline: as §1
structure (smiles),measurement,setting,value
Cc1ccc(-c2noc(-c3ccc(F)c(F)c3)n2)cn1,Activity,Mus musculus [1],Dose-dependent effect
same,Activity,[2],48.7
same,viability at 20 µM,L02 [3],50%
same,Activity,L02 [4],Dose-dependent effect
same,Activity,Mus musculus [5],Active
same,Activity,[6],24.7
same,Activity,L02 [7],80%
same,Activity,L02 [8],<= 7%
same,Activity,[9],2.75
same,Activity,Mus musculus [10],Dose-dependent effect
same,Activity,[11],Dose-dependent effect
same,Activity,Mus musculus [12],Active
same,Activity,Mus musculus [13],Dose-dependent effect
same,Activity,Mus musculus [14],Dose-dependent effect
same,logD,[15],3.07
same,Activity,Mus musculus [16],Dose-dependent effect
